In ChEMBL document CHEMBL3352770, “Click chemistry inspired synthesis and bioevaluation of novel triazolyl derivatives of osthol as potent cytotoxic agents” (Eur J Med Chem, 2014):

Assays:
COLO 205 [1] = experiment: Induction of apoptosis in human COLO205 cells assessed as accumulation at subG1 phase at 10 uM after 48 hrs by propidium iodide staining based flow cytometry (reference value: 12%); assay type: functional
Method in brief: (§1)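 Colo-205 seeded at 5 × 10⁵ cells/ml in 6-well plates and grown 24 h. Treated at 1, 5, 10 and 25 µM for 48 h. Harvested, washed in PBS, fixed in 70% ethanol overnight at −20 °C. Stained 30 min in the dark with PI, EDTA, RNase and Triton X-100 in PBS. DNA content by flow cytometry, sub-G1 taken as apoptotic. Untreated/DMSO negative control; camptothecin 1 µM positive control; two experiments.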

COLO 205 [2] = experiment: Induction of cell cycle arrest in human COLO205 cells assessed as accumulation at G1 phase at 10 uM after 48 hrs by propidium iodide staining based flow cytometry (reference value: 45.7%); assay type: functional; method in brief: as §1
COLO 205 [3] = experiment: Induction of apoptosis in human COLO205 cells assessed as accumulation at subG1 phase after 48 hrs by propidium iodide staining based flow cytometry; assay type: functional, cell-based; method in brief: as §1
A-431 = experiment: Cytotoxicity against human A431 cells after 24 hrs by MTT assay; assay type: functional, cell-based; details: A-431, 24 h
Method in brief: (§2)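 Cells kept in DMEM with 10% foetal calf serum, penicillin and streptomycin, at 37 °C under 5% CO2. For assays serum lowered to 3%. Cells treated with test material at 0.04–60 µM for 24 h, then MTT (250 µg/mL) for 3 h. Formazan OD read at 570 nm. IC50 by non-linear regression, mean of triplicates. BEZ-235 as positive control.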

COLO 205 [4] = experiment: Induction of cell cycle arrest in human COLO205 cells assessed as accumulation at G1 phase at 1 uM after 48 hrs by propidium iodide staining based flow cytometry (reference value: 45.7%); assay type: functional
COLO 205 [5] = experiment: Induction of cell cycle arrest in human COLO205 cells assessed as accumulation at G2 phase at 25 uM after 48 hrs by propidium iodide staining based flow cytometry (reference value: 13.2%); assay type: functional; method in brief: as §1
COLO 205 [6] = experiment: Induction of cell cycle arrest in human COLO205 cells assessed as accumulation at S phase at 10 uM after 48 hrs by propidium iodide staining based flow cytometry (reference value: 13.8%); assay type: functional; method in brief: as §1
COLO 205 [7] = experiment: Induction of cell cycle arrest in human COLO205 cells assessed as accumulation at G1 phase at 25 uM after 48 hrs by propidium iodide staining based flow cytometry (reference value: 45.7%); assay type: functional; method in brief: as §1
COLO 205 [8] = experiment: Induction of mitochondrial membrane potential loss in human COLO205 cells at 5 uM after 48 hrs by Rh-123 staining based flow cytometry (reference value: 12.4%); assay type: functional
COLO 205 [9] = experiment: Induction of apoptosis in human COLO205 cells assessed as accumulation at subG1 phase at 1 uM after 48 hrs by propidium iodide staining based flow cytometry (reference value: 12%); assay type: functional
COLO 205 [10] = experiment: Induction of cell cycle arrest in human COLO205 cells assessed as accumulation at S phase at 5 uM after 48 hrs by propidium iodide staining based flow cytometry (reference value: 13.8%); assay type: functional; method in brief: as §1
COLO 205 [11] = experiment: Induction of cell cycle arrest in human COLO205 cells assessed as accumulation at G2 phase at 1 uM after 48 hrs by propidium iodide staining based flow cytometry (reference value: 13.2%); assay type: functional
[12] = Cytotoxicity against human PC3 cells after 24 hrs by MTT assay; assay type: functional, cell-based; details: PC-3, 24 h; method in brief: as §2
A549 = experiment: Cytotoxicity against human A549 cells after 24 hrs by MTT assay; assay type: functional, cell-based; details: A549, 24 h; method in brief: as §2
COLO 205 [13] = experiment: Induction of cell cycle arrest in human COLO205 cells assessed as accumulation at G2 phase at 10 uM after 48 hrs by propidium iodide staining based flow cytometry (reference value: 13.2%); assay type: functional; method in brief: as §1
COLO 205 [14] = experiment: Induction of mitochondrial membrane potential loss in human COLO205 cells at 25 uM after 48 hrs by Rh-123 staining based flow cytometry (reference value: 12.4%); assay type: functional
COLO 205 [15] = experiment: Induction of cell cycle arrest in human COLO205 cells assessed as accumulation at G2 phase at 5 uM after 48 hrs by propidium iodide staining based flow cytometry (reference value: 13.2%); assay type: functional; method in brief: as §1
COLO 205 [16] = experiment: Induction of cell cycle arrest in human COLO205 cells assessed as accumulation at G1 phase at 5 uM after 48 hrs by propidium iodide staining based flow cytometry (reference value: 45.7%); assay type: functional; method in brief: as §1
T47D = experiment: Cytotoxicity against human T47D cells after 24 hrs by MTT assay; assay type: functional, cell-based; method in brief: as §2
[17] = Cytotoxicity against human HCT116 cells after 24 hrs by MTT assay; assay type: functional, cell-based; details: HCT-116, 24 h; method in brief: as §2
COLO 205 [18] = experiment: Induction of apoptosis in human COLO205 cells assessed as accumulation at subG1 phase at 5 uM after 48 hrs by propidium iodide staining based flow cytometry (reference value: 12%); assay type: functional; method in brief: as §1
COLO 205 [19] = experiment: Induction of apoptosis in human COLO205 cells assessed as accumulation at subG1 phase at 25 uM after 48 hrs by propidium iodide staining based flow cytometry (reference value: 12%); assay type: functional; method in brief: as §1
[20] = Cytotoxicity against human NCI-H322 cells after 24 hrs by MTT assay; assay type: functional, cell-based; details: NCI-H322, 24 h; method in brief: as §2
COLO 205 [21] = experiment: Cytotoxicity against human COLO205 cells after 24 hrs by MTT assay; assay type: functional, cell-based; details: COLO 205, 24 h; method in brief: as §2
COLO 205 [22] = experiment: Induction of mitochondrial membrane potential loss in human COLO205 cells at 1 uM after 48 hrs by Rh-123 staining based flow cytometry (reference value: 12.4%); assay type: functional
COLO 205 [23] = experiment: Induction of mitochondrial membrane potential loss in human COLO205 cells at 10 uM after 48 hrs by Rh-123 staining based flow cytometry (reference value: 12.4%); assay type: functional
COLO 205 [24] = experiment: Induction of cell cycle arrest in human COLO205 cells assessed as accumulation at S phase at 1 uM after 48 hrs by propidium iodide staining based flow cytometry (reference value: 13.8%); assay type: functional
COLO 205 [25] = experiment: Induction of cell cycle arrest in human COLO205 cells assessed as accumulation at S phase at 25 uM after 48 hrs by propidium iodide staining based flow cytometry (reference value: 13.8%); assay type: functional; method in brief: as §1

Structure (SMILES): COc1ccc(/C=C\C(=O)O)c(OCc2cn(-c3ccc(CC#N)cc3)nn2)c1CC=C(C)C
- Activity (COLO 205 [1]): 15.7%
- Activity (COLO 205 [2]): 45%
- Activity (COLO 205 [3]): Dose-dependent effect
- IC50 (A-431): 7.2 µM
- Activity (COLO 205 [4]): 46.4%
- Activity (COLO 205 [5]): 10.4%
- Activity (COLO 205 [6]): 14.7%
- Activity (COLO 205 [7]): 38.5%
- Activity (COLO 205 [8]): 26.9%
- Activity (COLO 205 [9]): 12.5%
- Activity (COLO 205 [10]): 16.1%
- Activity (COLO 205 [11]): 12.9%
- IC50 [12]: 26.4 µM
- IC50 (A549): 35.2 µM
- Activity (COLO 205 [13]): 11.2%
- Activity (COLO 205 [14]): 29.9%
- Activity (COLO 205 [15]): 11.5%
- Activity (COLO 205 [16]): 46.8%
- IC50 (T47D): 3.6 µM
- IC50 [17]: 4.9 µM
- Activity (COLO 205 [18]): 15.2%
- Activity (COLO 205 [19]): 24.1%
- IC50 [20]: 41 µM
- IC50 (COLO 205 [21]): 1.3 µM
- Activity (COLO 205 [22]): 24.4%
- Activity (COLO 205 [23]): 29.7%
- Activity (COLO 205 [24]): 13.9%
- Activity (COLO 205 [25]): 13.2%

Structure (SMILES): COc1ccccc1-n1cc(COc2c(/C=C\C(=O)O)ccc(OC)c2CC=C(C)C)nn1
- IC50 (A-431): 32.6 µM
- IC50 (A549): 43 µM
- IC50 [17]: 32.2 µM
- IC50 [20]: 41.5 µM
- IC50 (COLO 205 [21]): 12.2 µM

Structure (SMILES): COc1ccc(/C=C\C(=O)O)c(OCc2cn(-c3ccccc3C#N)nn2)c1CC=C(C)C
- IC50 (A-431): 10.3 µM
- IC50 (A549): 38.6 µM
- IC50 (T47D): 8.8 µM
- IC50 [17]: 38.3 µM
- IC50 [20]: 14.4 µM
- IC50 (COLO 205 [21]): 3.2 µM

Structure (SMILES): COc1ccc(-n2cc(COc3c(/C=C\C(=O)O)ccc(OC)c3CC=C(C)C)nn2)cc1
- IC50 (A549): 10.2 µM
- IC50 [17]: 8.7 µM

Structure (SMILES): COc1ccc(/C=C\C(=O)O)c(OCc2cn(-c3ccc4c(c3)OCO4)nn2)c1CC=C(C)C
- IC50 (A-431): 23.1 µM
- IC50 [12]: 32 µM
- IC50 (A549): 19.4 µM
- IC50 (T47D): 13.2 µM
- IC50 [17]: 20.4 µM
- IC50 [20]: 22.7 µM

Structure (SMILES): COc1cccc(-n2cc(COc3c(/C=C\C(=O)O)ccc(OC)c3CC=C(C)C)nn2)c1
- IC50 (A-431): 23.2 µM
- IC50 (A549): 42.7 µM
- IC50 (T47D): 20.4 µM
- IC50 [17]: 21.6 µM
- IC50 [20]: 25.2 µM

Structure (SMILES): COc1ccc(/C=C\C(=O)O)c(OCc2cn(-c3ccccc3C(=O)N3CCC(O)C3)nn2)c1CC=C(C)C (stereo not drawn)
- IC50 (A-431): 31.5 µM
- IC50 [12]: 36.2 µM
- IC50 (T47D): 13.4 µM
- IC50 [17]: 32 µM
- IC50 (COLO 205 [21]): 25.4 µM

Structure (SMILES): COc1ccc(/C=C\C(=O)O)c(OCc2cn(-c3ccc(C#N)cc3)nn2)c1CC=C(C)C
- IC50 (A-431): 23 µM
- IC50 (A549): 42.2 µM
- IC50 (T47D): 10.2 µM
- IC50 [17]: 21 µM
- IC50 [20]: 18.6 µM
- IC50 (COLO 205 [21]): 32 µM

Structure (SMILES): COc1ccc(/C=C\C(=O)O)c(OCc2cn(-c3cccc(C#N)c3)nn2)c1CC=C(C)C
- IC50 (A-431): 22.9 µM
- IC50 [12]: 45.5 µM
- IC50 (T47D): 19.2 µM
- IC50 [17]: 35.3 µM
- IC50 [20]: 26.5 µM
- IC50 (COLO 205 [21]): 26.8 µM

Structure (SMILES): COc1ccc(/C=C\C(=O)O)c(OCc2cn(P(=O)(Oc3ccccc3)Oc3ccccc3)nn2)c1CC=C(C)C
- IC50 (A-431): 43.3 µM
- IC50 [12]: 36.2 µM
- IC50 (T47D): 30.6 µM
- IC50 [17]: 35.5 µM

Structure (SMILES): COc1ccc(/C=C\C(=O)O)c(OCc2cn(-c3ccccc3F)nn2)c1CC=C(C)C
- IC50 (A-431): 12.4 µM
- IC50 [12]: 24.2 µM
- IC50 (T47D): 11 µM
- IC50 [20]: 45.6 µM
- IC50 (COLO 205 [21]): 14.5 µM
